Experiments:
[1] = Cytotoxicity against MDCK cells assessed as alteration in cell morphology after 3 days by microscopic method; assay type: cell-based, Canis lupus familiaris; details: dog
Summary of the method: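 Mock-infected MDCK cells were treated with compounds in parallel with the antiviral assay, 3 days at 35 °C. MCC is the concentration causing minimal change in cell morphology by microscopy. CC50 is the 50% cytotoxic concentration by MTS formazan viability assay.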

Influenza B virus [2] = test: Antiviral activity against Influenza B virus B/HK/05/72 infected in MDCK cells assessed as reduction in virus-induced cytopathic effect after 3 days by microscopic method; assay type: functional, organism-based; details: B/Hong Kong/05/1972, MDCK, 72 h
Summary of the method: (§1)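 Semi-confluent MDCK cells were infected at an MOI of 0.0004 PFU/cell in Ultra-MDCK infection medium with 2 μg/mL TPCK-trypsin, together with compounds. After 3 days at 35 °C, CPE was scored by microscopy and confirmed by MTS formazan viability. EC50 is the concentration giving 50% inhibition of virus-induced CPE. Values are means of two to five independent tests.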

Influenza A virus [3] = test: Antiviral activity against Influenza A virus A/Virginia/ATCC3/2009(H1N1pdm) infected in MDCK cells assessed as reduction in virus-induced cytopathic effect after 3 days by microscopic method; assay type: functional, organism-based, Influenza A virus (A/Virginia/03/2009(H1N1)); details: 72 h; summary of the method: as §1
Influenza B virus [4] = test: Antiviral activity against Influenza B virus B/HK/05/72 infected in MDCK cells after 3 days by MTS assay; assay type: functional, organism-based; details: B/Hong Kong/05/1972, MDCK, 72 h; summary of the method: as §1
Influenza A virus [5] = test: Antiviral activity against Influenza A virus A/PR/8/34(H1N1) infected in MDCK cells after 3 days by MTS assay; assay type: functional, organism-based, A/Puerto Rico/8/1934(H1N1); details: Influenza A virus, A/Puerto Rico/8/1934(H1N1), MDCK, 72 h; summary of the method: as §1
[6] = (§2) Cytotoxicity against MDCK cells assessed as reduction in cell viability after 3 days by MTS assay; assay type: cell-based, Canis lupus familiaris; details: dog, MDCK cells
Influenza A virus [7] = test: Antiviral activity against Influenza A virus A/PR/8/34(H1N1) infected in MDCK cells assessed as reduction in virus-induced cytopathic effect after 3 days by microscopic method; assay type: functional, organism-based, A/Puerto Rico/8/1934(H1N1); details: Influenza A virus, A/Puerto Rico/8/1934(H1N1), MDCK, 72 h; summary of the method: as §1
Influenza A virus [8] = test: Antiviral activity against Influenza A virus A/Virginia/ATCC3/2009(H1N1pdm) infected in MDCK cells after 3 days by MTS assay; assay type: functional, organism-based, Influenza A virus (A/Virginia/03/2009(H1N1)); details: 72 h; summary of the method: as §1
H3N2 subtype [9] = test: Antiviral activity against Influenza A virus A/HK/7/87(H3N2) infected in MDCK cells after 3 days by MTS assay; assay type: functional, organism-based; details: A/Hong Kong/7/1987(H3N2), 72 h; summary of the method: as §1
H3N2 subtype [10] = test: Antiviral activity against Influenza A virus A/HK/7/87(H3N2) infected in MDCK cells assessed as reduction in virus-induced cytopathic effect after 3 days by microscopic method; assay type: functional, organism-based; details: A/Hong Kong/7/1987(H3N2), 72 h; summary of the method: as §1
Influenza B virus [11] = test: Antiviral activity against Influenza B virus B/Ned/537/05 infected in MDCK cells after 3 days by MTS assay; assay type: functional, organism-based; details: B/Ned/537/05, MDCK, 72 h
Summary of the method: (§3)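 Semi-confluent MDCK cells were infected at an MOI of 0.0004 PFU/cell in Ultra-MDCK infection medium with 2 μg/mL TPCK-trypsin, together with compounds. After 3 days at 35 °C, CPE was scored by microscopy and confirmed by MTS formazan viability. Values are means of two to five independent tests.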

[12] = Cytotoxicity against HEL299 cells assessed as changes in cell morphology after 5 days by microscopic method; assay type: cell-based, HEL 299; details: human
Summary of the method: (§4)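 Confluent HEL 299 cells in medium with 2% FCS were exposed to HCoV-229E (100 CCID50/well) together with compounds and held for 5 days at 35 °C. EC50 (CPE reduction) and MCC (minimal morphology change) were determined by microscopy. SI is MCC/EC50.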

MDCK = test: as §2; assay type: cell-based, Canis lupus familiaris; details: dog, mdck, 72 h
Influenza B virus [13] = test: Antiviral activity against Influenza B virus B/Ned/537/05 infected in MDCK cells assessed as reduction in virus-induced cytopathic effect after 3 days by microscopic method; assay type: functional, organism-based; details: B/Ned/537/05, MDCK, 72 h; summary of the method: as §3
Human coronavirus 229E [14] = test: Antiviral activity against Human coronavirus 229E infected in HEL299 cells assessed as reduction in virus induced cytopathic effect after 5 days by microscopic method; assay type: functional, organism-based; details: HEL 299, 120 h; summary of the method: as §4
[15] = Cytotoxicity against human A549 cells assessed as changes in cell morphology after 3 days by microscopic method; assay type: cell-based
Summary of the method: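 Mock-infected A549 cells were incubated with compounds for 3 days. MCC is the concentration causing minimal change in cell morphology by microscopy.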

Human coronavirus 229E [16] = test: Antiviral activity against Human coronavirus 229E infected in human A549 cells assessed as reduction in virus RNA level after 3 days by qRT-PCR method; assay type: functional; details: A549, 72 h
Summary of the method: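 Confluent A549 cells were infected with HCoV-229E in 2% FCS medium with compounds present. The inoculum was removed at 1 h and compounds were kept on at 35 °C. Supernatants were harvested at day 3, lysed at 75 °C for 10 min, and viral genome copies counted by one-step qRT-PCR.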

| SMILES | MCC at 72 h [1] [µM] | EC50 (Influenza B virus [2]) [µM] | EC50 (Influenza A virus [3]) [µM] | EC50 (Influenza B virus [4]) [µM] | EC50 (Influenza A virus [5]) [µM] | CC50 at 72 h [6] [µM] | EC50 (Influenza A virus [7]) [µM] | EC50 (Influenza A virus [8]) [µM] | EC50 (H3N2 subtype [9]) [µM] | EC50 (H3N2 subtype [10]) [µM] | EC50 (Influenza B virus [11]) [µM] | MCC at 120 h [12] [µM] | CC50 (MDCK) [µM] | EC50 (Influenza B virus [13]) [µM] | EC50 (Human coronavirus 229E [14]) [µM] | MCC at 72 h [15] [µM] | EC90 (Human coronavirus 229E [16]) [µM] | EC99 (Human coronavirus 229E [16]) [µM] |
| --- | --- | --- | --- | --- | --- | --- | --- | --- | --- | --- | --- | --- | --- | --- | --- | --- | --- | --- |
| CCCCCCCCCCOCc1cn([C@H]2C(=O)N[C@@H]3Cc4ccc(c(Cl)c4)Oc4cc5cc(c4O)Oc4ccc(cc4Cl)[C@@H](O[C@@H]4O[C@H](CO)[C@@H](O)[C@H](O)[C@H]4NC(C)=O)[C@H]4NC(=O)[C@H](NC(O)[C@@H]5NC(=O)[C@@H](NC3=O)c3cc(O)cc(c3)Oc3cc2ccc3O)c2ccc(O)c(c2)-c2c(O)cc(O)cc2[C@H](C(=O)O)NC4=O)nn1 (stereo not given in full) | 4 | > 100 | > 100 | > 100 | > 100 | 3.7 | > 100 | > 100 | > 100 | > 100 | – | – | – | – | – | – | – | – |
| CCCCCCCCCCCCCCCCOCc1cn([C@H]2C(=O)N[C@@H]3Cc4ccc(c(Cl)c4)Oc4cc5cc(c4O)Oc4ccc(cc4Cl)[C@@H](O[C@@H]4O[C@H](CO)[C@@H](O)[C@H](O)[C@H]4NC(C)=O)[C@H]4NC(=O)[C@H](NC(O)[C@@H]5NC(=O)[C@@H](NC3=O)c3cc(O)cc(c3)Oc3cc2ccc3O)c2ccc(O)c(c2)-c2c(O)cc(O)cc2[C@H](C(=O)O)NC4=O)nn1 (stereo not given in full) | ≥ 4 | 1.8 | 1.8 | 1.3 | 1.8 | 7.6 | 1.6 | 1.8 | ≤ 1.6 | ≤ 8.9 | – | – | – | – | – | – | – | – |
| CC(=O)N[C@H]1[C@H](O[C@@H]2c3ccc(c(Cl)c3)Oc3cc4cc(c3O)Oc3ccc(cc3Cl)C[C@H]3NC(=O)[C@H](n5cc(COc6ccccc6)nn5)c5ccc(O)c(c5)Oc5cc(O)cc(c5)[C@H](NC3=O)C(=O)N[C@H]4C(O)N[C@H]3C(=O)N[C@H]2C(=O)N[C@@H](C(=O)O)c2cc(O)cc(O)c2-c2cc3ccc2O)O[C@H](CO)[C@@H](O)[C@@H]1O (stereo not given in full) | ≥ 20 | > 100 | > 100 | > 100 | > 100 | 41 | > 100 | > 100 | 11 | 11 | – | – | – | – | – | – | – | – |
| CCCCCCCCCCCCOCc1cn([C@H]2C(=O)N[C@@H]3Cc4ccc(c(Cl)c4)Oc4cc5cc(c4O)Oc4ccc(cc4Cl)[C@@H](O[C@@H]4O[C@H](CO)[C@@H](O)[C@H](O)[C@H]4NC(C)=O)[C@H]4NC(=O)[C@H](NC(O)[C@@H]5NC(=O)[C@@H](NC3=O)c3cc(O)cc(c3)Oc3cc2ccc3O)c2ccc(O)c(c2)-c2c(O)cc(O)cc2[C@H](C(=O)O)NC4=O)nn1 (stereo not given in full) | 9.3 | > 100 | > 100 | > 100 | > 100 | 2.3 | > 100 | > 100 | > 100 | > 100 | – | – | – | – | – | – | – | – |
| CCCCSC1=C(SCCCC)C(=O)N(Cc2cn(C3C(=O)N[C@@H]4Cc5ccc(c(Cl)c5)Oc5cc6cc(c5O)Oc5ccc(cc5Cl)[C@@H](O[C@@H]5O[C@H](CO)[C@@H](O)[C@H](O)[C@H]5NC(C)=O)[C@H]5NC(=O)[C@H](NC(O)[C@@H]6NC(=O)[C@@H](NC4=O)c4cc(O)cc(c4)Oc4cc3ccc4O)c3ccc(O)c(c3)-c3c(O)cc(O)cc3[C@H](C(=O)O)NC5=O)nn2)C1=O (stereo not given in full) | 20 | – | 9.8 | – | 3.2 | – | 2.1 | 7.4 | 4.9 | > 100 | 3.5 | ≥ 20 | 28 | 2.5 | 5.4 | > 50 | 5.9 | 11 |
| CCCCSC1=C(SCCCC)C(=O)N([C@H]2C(=O)N[C@@H]3Cc4ccc(c(Cl)c4)Oc4cc5cc(c4O)Oc4ccc(cc4Cl)[C@@H](O[C@@H]4O[C@H](CO)[C@@H](O)[C@H](O)[C@H]4NC(C)=O)[C@H]4NC(=O)[C@H](NC(O)[C@@H]5NC(=O)[C@@H](NC3=O)c3cc(O)cc(c3)Oc3cc2ccc3O)c2ccc(O)c(c2)-c2c(O)cc(O)cc2[C@H](C(=O)O)NC4=O)C1=O (stereo not given in full) | 4 | – | 2.9 | – | > 100 | – | > 100 | 2.6 | > 100 | > 100 | > 100 | ≥ 20 | 8.6 | > 100 | 5.4 | 50 | 4.1 | 10 |
| CC(=O)N[C@H]1[C@H](O[C@@H]2c3ccc(c(Cl)c3)Oc3cc4cc(c3O)Oc3ccc(cc3Cl)C[C@H]3NC(=O)[C@H](n5cc(COc6cccc7ccccc67)nn5)c5ccc(O)c(c5)Oc5cc(O)cc(c5)[C@H](NC3=O)C(=O)N[C@H]4C(O)N[C@H]3C(=O)N[C@H]2C(=O)N[C@@H](C(=O)O)c2cc(O)cc(O)c2-c2cc3ccc2O)O[C@H](CO)[C@@H](O)[C@@H]1O (stereo not given in full) | 20 | 15 | 11 | 6.6 | 11 | 47 | 11 | 4.4 | 8 | 15 | – | – | – | – | – | – | – | – |
| CC(=O)N[C@H]1[C@H](O[C@@H]2c3ccc(c(Cl)c3)Oc3cc4cc(c3O)Oc3ccc(cc3Cl)C[C@H]3NC(=O)[C@H](NS(=O)(=O)c5ccccc5)c5ccc(O)c(c5)Oc5cc(O)cc(c5)[C@H](NC3=O)C(=O)N[C@H]4C(O)N[C@H]3C(=O)N[C@H]2C(=O)N[C@@H](C(=O)O)c2cc(O)cc(O)c2-c2cc3ccc2O)O[C@H](CO)[C@@H](O)[C@@H]1O (stereo not given in full) | 100 | – | 46 | – | 27 | – | 16 | 52 | 23 | 25 | 21 | ≥ 20 | > 100 | 51 | 5.5 | > 50 | 6.8 | 11 |
| CCCCCCCCOCc1cn(CCOCCOCCOCCOCc2cn([C@H]3C(=O)N[C@@H]4Cc5ccc(c(Cl)c5)Oc5cc6cc(c5O)Oc5ccc(cc5Cl)[C@@H](O[C@@H]5O[C@H](CO)[C@@H](O)[C@H](O)[C@H]5NC(C)=O)[C@H]5NC(=O)[C@H](NC(O)[C@@H]6NC(=O)[C@@H](NC4=O)c4cc(O)cc(c4)Oc4cc3ccc4O)c3ccc(O)c(c3)-c3c(O)cc(O)cc3[C@H](C(=O)O)NC5=O)nn2)nn1 (stereo not given in full) | 20 | – | > 100 | – | > 100 | – | > 100 | > 100 | > 100 | > 100 | > 100 | 100 | 19 | > 100 | 8.9 | > 50 | 23 | 30 |
| CCCCCCSC1=C(SCCCCCC)C(=O)N(Cc2cn(C3C(=O)N[C@@H]4Cc5ccc(c(Cl)c5)Oc5cc6cc(c5O)Oc5ccc(cc5Cl)[C@@H](O[C@@H]5O[C@H](CO)[C@@H](O)[C@H](O)[C@H]5NC(C)=O)[C@H]5NC(=O)[C@H](NC(O)[C@@H]6NC(=O)[C@@H](NC4=O)c4cc(O)cc(c4)Oc4cc3ccc4O)c3ccc(O)c(c3)-c3c(O)cc(O)cc3[C@H](C(=O)O)NC5=O)nn2)C1=O (stereo not given in full) | ≥ 4 | – | 4 | – | > 100 | – | 3.1 | 2.9 | 1.9 | 1.9 | 2.7 | ≥ 20 | 12 | 2.3 | 8.9 | ≥ 50 | 6.4 | 9.5 |
